Assay outcomes as filed in PubChem.
Most compounds without a hit are left out; they make up all but 3.3% or so of the library.
PRMT1 inh: inhibitors of human PRMT1; recombinant PRMT1, activity-based probe fluorescence polarization; inhibition, % at 2.79 µM; 1.3% of 370,000 active;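 active = inhibition above about 21% made by adding two undisclosed values, limit read from the data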
ABHD4 inh: inhibitors of mouse ABHD4; Q8VD66; purified mABHD4, FP-Rh probe fluorescence polarization; inhibition, % at 8.92 µM; 0.54% of 370,000 active;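 active = inhibition exceeding the mean over every tested compound plus 3 SD, cut at about 30% in these data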;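 note: 0% = plate median of compound wells and 100% = S159A mutant with DMSO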
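Test system: mABHD4 protein | Buffer or medium: HEPES pH 7.0 buffer, 150 mM NaCl, 0.01% Pluronic F-127 | Probe or stimulus: FP-Rh fluorescent activity-based probe, added after compound pre-incubation | Timing: Pre-incubation 45 min, probe exposure 60 min, at 25 °C | Technique: Fluorescence polarization, excitation 525 nm, emission 598 nm, BODIPY TMR filters | Repeats: Single well per compound (singlicate)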
TCR CD3 inh: blocks the human TCR-CD3 interaction; TAMRA-labeled TCR probe fluorescence, biochemical; inhibition, % at 9.4 µM; 0.37% of 360,000 active; AID 651800; in the data active = inhibition above about 19%;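 note: recombinant mutant TCR 2C K166C tagged with TAMRA read by polarization; 0% = receptor in buffer alone and 100% = receptor with positive control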
rCAG binder: r(CAG) repeat RNA binding; TO-PRO-1 dye displacement fluorescence; inhibition, % at 3 µM; 1.3% of 370,000 active; AID 651821;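 active = inhibition above the plate cutoff, the mean of all test compounds on that plate plus 3 SD, cut at about 35% in these data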;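 note: 0% = DMSO alone and 100% = 100 µM mitoxantrone as full dye displacement; higher means more dye released from RNA so lower well fluorescence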
SIAE inh: blocks human sialic acid acetylesterase; Q9HAT2; SIAE FP-Rh probe binding, fluorescence polarization; inhibition, % at 9.66 µM; 0.69% of 370,000 active; AID 1053197;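 active = inhibition above a cutoff: mean of compounds within the control limits plus 3 SD of those, cut at about 17% in these data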;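 note: 0% = plate median of compound wells and 100% = probe without SIAE protein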
Target sequence (Q9HAT2 whole entry, looked up): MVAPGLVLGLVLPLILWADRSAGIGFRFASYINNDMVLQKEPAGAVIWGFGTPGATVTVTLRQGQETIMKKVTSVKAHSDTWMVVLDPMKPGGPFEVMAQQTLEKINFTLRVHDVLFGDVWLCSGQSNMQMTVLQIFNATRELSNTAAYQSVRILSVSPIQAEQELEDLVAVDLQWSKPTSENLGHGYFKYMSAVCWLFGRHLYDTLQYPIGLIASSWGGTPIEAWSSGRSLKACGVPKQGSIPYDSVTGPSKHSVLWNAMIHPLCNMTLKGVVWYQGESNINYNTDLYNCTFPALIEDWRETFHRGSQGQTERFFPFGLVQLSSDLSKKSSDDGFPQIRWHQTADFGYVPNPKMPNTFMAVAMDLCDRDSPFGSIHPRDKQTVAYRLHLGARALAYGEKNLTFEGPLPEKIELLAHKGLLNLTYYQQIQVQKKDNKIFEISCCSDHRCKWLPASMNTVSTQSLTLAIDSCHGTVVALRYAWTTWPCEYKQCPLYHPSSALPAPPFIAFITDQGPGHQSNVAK
rCAG binder conf: r(CAG) RNA repeat binding, confirmation. TO-PRO-1 dye displacement fluorescence. inhibition, % at 3 µM. AID 652065. shares compounds with rCAG binder. 70% of 4,300 active;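 active = inhibition above a per-plate cutoff, the mean inhibition of sample wells plus 3 SD, cut at about 35% in these data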;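 note: loss of TO-PRO-1 fluorescence as compound displaces dye from 1x1 AA loop RNA; 0% = DMSO only wells and 100% = 100 µM mitoxantrone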
DNA CAG counter: disrupts DNA CAG TO-PRO-1 complex, flagging rCAG hits; shares compounds with rCAG binder; d(CAG) DNA oligo TO-PRO-1 dye displacement, fluorescence; inhibition, % at 3 µM; 94% of 4,300 active;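 active = inhibition above its plate's cutoff, the mean test-well inhibition plus 3 SD, cut at about 4.8% in these data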;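 note: 0% = DNA dye mix with DMSO and 100% = 100 µM mitoxantrone; hits displace the dye from DNA and so lower well fluorescence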
dCAG dye DR: disrupts DNA CAG TO-PRO-1 complex in dose response. IC50, µM. DNA CAG/GTC duplex TO-PRO-1 dye displacement fluorescence. shares compounds with rCAG binder. AID 686960. 20% of 250 active; in the data active = IC50 below about 10 µM
Starred values were filed as active, the others as inactive; i = inactive; . = no result shown.

SMILES	PRMT1 inh	ABHD4 inh	TCR CD3 inh	rCAG binder	SIAE inh	rCAG binder conf	DNA CAG counter	others
CSc1ccc(C=Nn2c(-c3cc(C)[nH]n3)n[nH]c2=S)cc1	7	3	.	10	5	.	.
CN1C(=O)CSC1=Nc1ccc(Br)cc1	-3	1	0	-1	2	.	.
O=C(Nc1cccc(C(=O)N2CCCC2)c1)C1CC1	-1	3	-3	2	9	.	.
CCCCCCCCCCCC(=O)c1c(O)cccc1O	2	-20	-6	41*	-10	39*	23*
CC(C)OC(=O)c1c(NS(=O)(=O)c2ccccc2)sc2c1CCCC2	1	5	-4	35*	0	50*	14*
COc1cccc(/C=C2\SC(=S)N(C(C(=O)O)c3ccccc3)C2=O)c1OC (stereo unspecified)	8	1	7	63*	0	63*	25*
COc1ccc(OCC(=O)Nc2nnc(S(=O)(=O)N3CCCCCC3)s2)cc1	2	0	3	40*	3	28	7.5*
C[C@H](NS(=O)(=O)c1ccc([N+](=O)[O-])cc1)C(=O)NCCNC(=O)[C@@H](C)NS(=O)(=O)c1ccc([N+](=O)[O-])cc1	1	2	.	.	-1	.	.
O=C(NCCc1c[nH]c2ccccc12)OCc1cn(Cc2cccc(F)c2)nn1	4	1	.	3	0	.	.
O=C(c1ccco1)N1N=C(c2cccs2)CC1c1cc([N+](=O)[O-])ccc1O (stereo unspecified)	13	-12	-5	54*	-14	35*	13*
Cc1ccccc1-c1nn(-c2ccc(F)cc2F)cc1CNCCN(C)C	1	-3	-1	-1	2	.	.
O=C(O)c1ccc(S(=O)(=O)N(CCc2ccccc2)Cc2ccc(Cl)cc2)cc1	-2	1	5	72*	-8	71*	34*	dCAG dye DR=i
CC(C)(C)c1ccc(CC(=O)N2CCC2(C)C(=O)NS(=O)(=O)c2ccccc2C(F)(F)F)cc1 (stereo unspecified)	8	8	0	58*	0	45*	13*
O=C(N/N=C/c1ccc([N+](=O)[O-])o1)c1cc(-c2cccc(Br)c2)nc2ccccc12	1	11	5	43*	8	47*	29*
CCCC1CCC2(CCCN2CCOC(=O)Nc2ccc(F)cc2)CC1 (stereo unspecified)	-4	4	.	.	1	.	.
COc1ccccc1/C=C1\SC(=S)N(CCC(=O)Nc2ccc(C(=O)O)c(O)c2)C1=O	1	-89	5	91*	-39	85*	59*
O=C(O)c1cccc2c1C(=O)c1ccc(-c3ccc(OC(F)(F)F)cc3)cc1S2(=O)=O	-1	10	4	69*	-2	60*	16*
COc1ccccc1C(=O)N/C(=C/c1ccc(Br)cc1)C(=O)N1CCOCC1	-4	7	-6	-1	-2	.	.
O=C1/C(=C\c2cc(Cl)c(O)c(Cl)c2)SC(=S)N1Cc1ccccc1	-8	-88	-66	18	-128	.	.
Cc1cccc(S(=O)(=O)NC(=O)C2(C)CCN2C(=O)C2(c3ccc(Cl)cc3)CCC2)c1 (stereo unspecified)	0	5	-3	42*	-1	42*	11*
O=C(O)c1ccccc1C(=O)Nc1cccc([N+](=O)[O-])c1	1	6	0	2	0	.	.
O=C(O)c1cccc(S(=O)(=O)N(Cc2ccccc2)c2cccc(C(F)(F)F)c2)c1	-2	-6	-7	53*	6	53*	12*	dCAG dye DR=>30
O=S(=O)(CC1NCc2cc(F)ccc21)NCCc1ccccc1 (stereo unspecified)	-1	-5	.	8	6	.	.
Cc1cc(Br)cn2c(Cc3ccccc3C(F)(F)F)c(-c3ccc(F)cc3)nc12	2	-25	-8	55*	-9	43*	11*	dCAG dye DR=>30
N#C/C(=C/c1ccc(F)cc1)S(=O)(=O)c1ccccc1	3	5	4	4	1	.	.
